The Ki is a measure of affinity in units of concentration, obtained from inhibition or displacement. Lower therefore signals higher affinity. Usually IC50 stands for the concentration needed to halve the response being measured.

The text below walks through data of ChEMBL document CHEMBL1152185, “Synthesis of a novel 6,14-epoxymorphinan derivative and its pharmacology” (Bioorg Med Chem Lett, 2008).

Active and inactive are the calls of the source. The rule behind the calls is not given here.

One test has as its target Mu-type opioid receptor (Mus musculus, UniProt P42866). Briefly: Displacement of [3H]DAMGO from mu opioid receptor in mouse whole brain without cerebellum. The procedure, abridged: (§1)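 Competition binding on mouse whole-brain membranes, using [³H]DAMGO for mu and [³H]DPDPE for delta. % specific binding was plotted against log concentration, and IC50 was derived from the curve.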
(In general: Loss of bound radioactivity is the signal in a displacement assay; it reports binding, not function.)

Test [1] concerns the target Delta-type opioid receptor (Mus musculus, UniProt P32300). Briefly: Displacement of [3H]DPDPE from delta opioid receptor in mouse whole brain without cerebellum. The procedure, abridged: as §1
Test [2] has as its target Kappa-type opioid receptor (Cavia porcellus, UniProt P41144). In words: Displacement of [3H]U69,593 from kappa opioid receptor in guinea pig cerebellum. The class given is tissue-based.
For test [3], the target named is Kappa-type opioid receptor (Mus musculus) (UniProt P33534). In words: Agonist activity at kappa opioid receptor-mediated G-protein activation in mouse whole brain membrane without cerebellum at 10 uM by [35S]GTPgammaS binding assay. The class given is functional, cell membranes. The procedure, abridged: (§2)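 Mouse whole-brain membranes (cerebellum removed) incubated with [³⁵S]GTPγS and GDP plus agonist at 10^-5 M, alone or together with nor-BNI or b-FNA (levels not given). The read-out is % stimulation of [³⁵S]GTPγS binding.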
On the technique in general: Binding of GTPγS marks nucleotide exchange on a G protein.

For test [4] the target is unchanged. In words: Agonist activity at kappa opioid receptor-mediated G-protein activation in mouse whole brain membrane without cerebellum at 10 uM by [35S]GTPgammaS binding assay in presence of nor-BNI. The class given is functional, cell membranes. The procedure, abridged:
as §2

Test [5] has the same target. Briefly: Agonist activity at kappa opioid receptor-mediated G-protein activation in mouse whole brain membrane without cerebellum at 10 uM by [35S]GTPgammaS binding assay in presence of beta-funaltrexamine. The class given is functional, cell membranes. The essentials:
as §2

The test system of test [6] is Mus musculus. Briefly: Antinociceptive activity in mouse at 10 mg/kg, sc by hotplate test. The class given is functional, organism-based. Further details: dose 10 mg/kg. The procedure, abridged:
(§3)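 Mice were given agonist 10 mg/kg sc, and antinociception was read in the hot-plate and tail-flick tests. Pretreatment was saline or nor-BNI (5 or 20 mg/kg sc) 24 h before agonist. Data are mean with SEM, n = 6–8, compared with the saline–agonist group.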

The test system of test [7] is Mus musculus. In words: Antinociceptive activity in mouse at 10 mg/kg, sc by tail-flick test. The class given is functional, organism-based. More on the design: dose 10 mg/kg. The procedure, abridged: as §3
For test [8], the system named is Mus musculus. In words: Antinociceptive activity in mouse assessed as inhibition of analgesia at 10 mg/kg, sc pretreated with 20 mg/kg, sc nor-BNI for 24 hrs by hotplate test. It counts as functional, organism-based. The procedure, abridged: as §3
For test [9], the system named is Mus musculus. Briefly: Antinociceptive activity in mouse assessed as inhibition of analgesia at 10 mg/kg, sc pretreated with 20 mg/kg, sc nor-BNI for 24 hrs by tail-flick test. It counts as functional, organism-based. The essentials:
as §3

In test [10] the test system is Mus musculus. In words: Antinociceptive activity in mouse assessed as inhibition of analgesia at 10 mg/kg, sc pretreated with 20 mg/kg, sc beta-funaltrexamine for 24 hrs by hotplate test. The class given is functional, organism-based. The essentials: (§4)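 Mouse hot-plate and tail-flick antinociception after agonist 10 mg/kg sc. Pretreatment was saline, b-FNA 20 mg/kg sc or NTI 3 mg/kg sc, given at 24 h or 30 min before agonist. Data are mean with SEM of 6–8 trials.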

The subject of test [11] is Mus musculus. In words: Antinociceptive activity in mouse assessed as inhibition of analgesia at 10 mg/kg, sc pretreated with 20 mg/kg, sc beta-funaltrexamine for 24 hrs by tail-flick test. It counts as functional, organism-based. The procedure, abridged: as §4
(In general: In hot-plate and tail-flick tests a longer latency is read as antinociception.)

Test [12] has as its system Mus musculus. In words: Antinociceptive activity in mouse assessed as inhibition of analgesia at 10 mg/kg, sc pretreated with 3 mg/kg, sc NTI for 24 hrs by hotplate test. The class given is functional, organism-based. The procedure, abridged:
as §4

For test [13], the system named is Mus musculus. Briefly: Antinociceptive activity in mouse assessed as inhibition of analgesia at 10 mg/kg, sc pretreated with 3 mg/kg, sc NTI for 24 hrs by tail-flick test. It counts as functional, organism-based. The essentials:
as §4

Sequence of Kappa-type opioid receptor (Mus musculus) (P33534 whole entry): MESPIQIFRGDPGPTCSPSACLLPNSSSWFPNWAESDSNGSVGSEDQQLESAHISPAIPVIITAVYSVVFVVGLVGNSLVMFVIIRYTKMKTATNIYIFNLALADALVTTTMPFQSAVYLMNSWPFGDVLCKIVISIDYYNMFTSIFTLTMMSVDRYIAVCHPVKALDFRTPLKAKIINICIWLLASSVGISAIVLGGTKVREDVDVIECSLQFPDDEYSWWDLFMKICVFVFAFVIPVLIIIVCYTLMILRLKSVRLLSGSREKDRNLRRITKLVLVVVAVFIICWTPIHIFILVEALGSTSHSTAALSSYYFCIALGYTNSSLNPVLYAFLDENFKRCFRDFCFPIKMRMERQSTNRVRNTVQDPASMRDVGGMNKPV
Sequence of Mu-type opioid receptor (P42866 whole entry): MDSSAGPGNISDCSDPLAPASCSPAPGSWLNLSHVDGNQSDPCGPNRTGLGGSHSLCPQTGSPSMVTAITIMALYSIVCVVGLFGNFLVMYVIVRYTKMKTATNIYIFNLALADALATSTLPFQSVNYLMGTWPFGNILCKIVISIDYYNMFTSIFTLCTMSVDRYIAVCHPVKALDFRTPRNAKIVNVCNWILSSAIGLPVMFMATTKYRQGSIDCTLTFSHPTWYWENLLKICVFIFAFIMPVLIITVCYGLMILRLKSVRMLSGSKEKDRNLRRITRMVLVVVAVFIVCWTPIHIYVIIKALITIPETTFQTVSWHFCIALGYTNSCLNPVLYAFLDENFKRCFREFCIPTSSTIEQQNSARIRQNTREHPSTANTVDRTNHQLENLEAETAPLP
Sequence of Delta-type opioid receptor (P32300 whole entry): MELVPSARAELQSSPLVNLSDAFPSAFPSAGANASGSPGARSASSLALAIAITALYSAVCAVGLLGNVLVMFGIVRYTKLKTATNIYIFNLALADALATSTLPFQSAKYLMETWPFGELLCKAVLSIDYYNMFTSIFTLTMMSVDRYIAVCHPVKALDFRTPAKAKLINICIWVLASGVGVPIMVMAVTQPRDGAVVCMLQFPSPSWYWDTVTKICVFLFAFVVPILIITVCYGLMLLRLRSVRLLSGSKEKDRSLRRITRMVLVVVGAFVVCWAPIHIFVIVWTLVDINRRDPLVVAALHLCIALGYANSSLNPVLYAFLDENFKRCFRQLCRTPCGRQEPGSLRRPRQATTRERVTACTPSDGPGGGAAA
Sequence of Kappa-type opioid receptor (P41144 whole entry): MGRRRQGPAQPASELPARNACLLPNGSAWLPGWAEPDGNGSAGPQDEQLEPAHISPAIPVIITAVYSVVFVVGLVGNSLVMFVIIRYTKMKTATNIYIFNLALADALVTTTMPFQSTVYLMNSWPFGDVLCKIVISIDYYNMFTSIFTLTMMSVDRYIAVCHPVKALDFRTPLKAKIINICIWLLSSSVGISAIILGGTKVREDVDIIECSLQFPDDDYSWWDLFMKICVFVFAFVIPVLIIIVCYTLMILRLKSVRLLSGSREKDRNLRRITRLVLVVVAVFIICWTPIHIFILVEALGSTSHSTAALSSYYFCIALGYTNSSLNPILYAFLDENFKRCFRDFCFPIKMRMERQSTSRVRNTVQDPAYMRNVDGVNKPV

Regarding `O=C1N(CCc2ccccc2)CO[C@]12CC[C@@]1(O)[C@@H]3Cc4ccc(O)c5c4[C@@]1(CCN3CC1CC1)[C@H]2O5`, the values for the Ki (on Mu-type opioid receptor; in test [1]; in [2]) were 4.54 nM, 4.82 nM and 8.66 nM, respectively.
Consider `O=C(NC[C@]12CC[C@@]3(O1)[C@@H]1Cc4ccc(O)cc4[C@@]3(CCN1CC1CC1)C2)c1ccccc1`, for which the IC50 was 0.288 nM on Mu-type opioid receptor and 2.07 nM in test [1]. For the same compound, the Activity was determined as 29.8% in test [3], 10.7% in [4] and 19.2% in [5]. For the same compound, the outcome with Mus musculus [6], in the test on Mus musculus [7], in the test on Mus musculus [8] and with Mus musculus [9] was Active. For the same compound, the result with Mus musculus [10], with Mus musculus [11], in the test on Mus musculus [12] and in the test with Mus musculus [13] was inactive.
